Assay results from different studies.
Protocols differ between the studies behind these lines.
Effect on: enzyme activity
Action: inhibitor
IGF1R: Insulin-like growth factor 1 receptor (IGF1R, Homo sapiens, UniProt P08069)
IGF1R phosphorylated: Insulin-like growth factor 1 receptor, phosphorylated (IGF1R, Homo sapiens, UniProt P08069)

SMILES	target	technique	concentration	remaining activity [%]
CC(C)(C)c1nc(-c2cccc(NS(=O)(=O)c3c(F)cccc3F)c2F)c(-c2ccnc(N)n2)s1	IGF1R	radiometric	1 µM	81
CC(C)(O)[C@H]1CC[C@H](Nc2ccc3ncc(-c4cccc(C(F)(F)F)c4)n3n2)CC1	IGF1R		1 µM	99.2
Cc1[nH]c(/C=C2\C(=O)Nc3ccc(F)cc32)c(C)c1C(=O)N[C@H]1CCN(C(=O)N(C)C)C1	IGF1R		1 µM	106
Cc1ccc(NC(=O)c2ccc(C)c(C(F)(F)F)c2)cc1C#Cc1nn(C2CCC(O)CC2)c2ncnc(N)c12 (stereo not shown)	IGF1R phosphorylated		10 µM	91
COc1cc(Nc2cnc(C#N)c(O[C@H](C)CN(C)C)n2)ncc1-c1cnn(C)c1	IGF1R	radiometric	10 µM	73
Cc1sc(C(=O)NC2COC2)cc1-n1cc(NC(=O)Nc2c(F)cccc2Cl)cn1	IGF1R		10 µM	102
CCN(CC)c1ccc(C2=NNC(=O)CC2C)cc1[N+](=O)[O-] (stereo not shown)	IGF1R phosphorylated		10 µM	102
Oc1cccc(-c2nc(N3CCOCC3)c3oc4ncccc4c3n2)c1	IGF1R		10 µM	54
CCCOc1ccc(OC)c(F)c1C(=O)c1ccc(C(=O)N[C@@H]2CNC[C@H]2NC(=O)c2ccc3[nH]ncc3c2)cc1	IGF1R phosphorylated		10 µM	76
O=C(Nc1cnn(-c2csc(C(=O)NC3COC3)c2)c1)Nc1c(F)cccc1Cl	IGF1R		5 µM	94.9
CCN(CC)CCNC(=O)c1c(C)[nH]c(/C=C2\C(=O)Nc3ccc(F)cc32)c1C	IGF1R		1 µM	67
Nc1nc(Nc2ccccc2)sc1C(=O)c1c(F)cccc1F	IGF1R		10 µM	80
Cc1cnc(NC2CCOCC2)nc1-n1cnc(C(=O)NC(CN)c2cc(F)cc(Cl)c2)c1 (stereo not shown)	IGF1R	radiometric	1 µM	103
